Measured values: ChEMBL document CHEMBL2429851, “New synthesis and tritium labeling of a selective ligand for studying high-affinity γ-hydroxybutyrate (GHB) binding sites” (J Med Chem, 2013)
Calls of active or inactive are those of the source. The rule behind the calls is not given here.

Experiments:
[1] = (§1) Displacement of [3H]-3-hydroxycyclopent-1-enecarboxylic acid from GHB binding site in Sprague-Dawley rat cerebral cortex after 1 hr by scintillation counting analysis; assay type: tissue-based
Procedure, shortened: (§2)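 Rat cerebrocortical membranes incubated with 10 nM [3H]-ligand and competitor over a concentration range. Conditions follow the earlier [3H]NCS-382 protocol. Non-specific binding defined with 1 mM GHB. IC50 taken from inhibition curves. Each experiment run in triplicate, with three additional repeats.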

[2] = Radiochemical stability of the compound in aqueous solution of gentisic acid by HPLC analysis; assay type: physicochemical; settings: buffer
Procedure, shortened: (§3)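 [3H]-labelled compound tested for protection against radiolysis in four formulations, including ethanol and aqueous gentisic acid (50 mM), at 1 mCi/mL. Stability followed by HPLC (area%, 245 nm).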

[3] = Radiochemical stability of the compound in ethanol at 1 mCi/mL by HPLC analysis; assay type: physicochemical; procedure, shortened: as §3
[4] = Ratio of drug level in brain to plasma in C57 mouse at 10 mg/kg, po after 30 mins by LC-MS/MS analysis; assay type: ADME, organism-based; design: dose 10 mg/kg, route oral; settings: read-out: BPR
Procedure, shortened: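 Mice dosed orally at 10 mg/kg, a single acute dose. Brain and plasma sampled 30 minutes after dosing, and the brain-to-plasma concentration ratio calculated.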

Rattus norvegicus [5] = species on record: Rattus norvegicus; settings: Sprague-Dawley, Cerebral cortex, at 100 µM
MDCK [6] = test: Apparent permeability from basolateral to apical side in MDCK cells expressing MDR1; assay type: ADME, cell-based, Canis lupus familiaris; settings: dog
MDCK [7] = test: Apparent permeability from apical to basolateral side in MDCK cells expressing MDR1; assay type: ADME, cell-based, Canis lupus familiaris; settings: dog
Rattus norvegicus [8] = species on record: Rattus norvegicus; settings: Sprague-Dawley, Cerebral cortex, at 1 mM
Rattus norvegicus [9] = species on record: Rattus norvegicus; test: as §1; assay type: tissue-based; procedure, shortened: as §2
[10] = Chemical stability of the compound in Milli-Q water at -30 degC by HPLC analysis; assay type: physicochemical; settings: buffer
Procedure, shortened: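 HPLC purity tracking (area%, 245 nm) of the compound dissolved at 2 mg/mL in MilliQ water (pH 3.5). Stored at −30±2°C and also at room temperature, sampled over time (days to over a year).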

[11] = Displacement of [3H]NCS-382 from GHB binding site in Sprague-Dawley rat brain synaptic membranes after 1 hr by scintillation counting analysis; assay type: cell membranes, Membrane

Row | SMILES | IC50 [1] [µM] | pIC50 [1] | Kp at 0.5 h [4] | permeability (MDCK [6]) | permeability (MDCK [7]) | inhibition (Rattus norvegicus [9]) | other results
1 | O=C([O-])C1=CC(O)CC1.[Na+] (stereo not given) | 0.116 | 6.93 | – | – | – | – | –
2 | [3H]C1(O)C=C(C(=O)O)CC1 (stereo not given) | – | – | – | – | – | – | Stability [2]: Stable; Stability [3]: Stable
3 | O=C(O)/C=C1\CCCc2ccccc2C1O (stereo not given) | – | – | 0.38 | impermeable | impermeable | – | inhibition (Rattus norvegicus [5]): Active
4 | COc1ccc(-c2ccc(=N)n(CCCC(=O)O)n2)cc1 | – | – | – | – | – | – | inhibition (Rattus norvegicus [5]): Active
5 | NCC(CC(=O)O)c1ccc(Cl)cc1 (stereo not given) | – | – | – | – | – | – | inhibition (Rattus norvegicus [8]): inactive
6 | O=C(O)C1=CC(O)CC1 (stereo not given) | – | – | – | – | – | Dose-dependent effect | –
7 | O=C(O)C1=CC(O)CC1 (racemic) [listing 1 of 2 here] | 0.073 | 7.14 | 0.37 | impermeable | impermeable | – | Stability [10]: 16 months; Ki [11]: 0.16 µM
8 | O=C(O)C1=CC(O)CC1 (racemic) [listing 2 of 2 here] | – | – | – | – | – | Dose-dependent effect | –
9 | O=C(O)CCCO [OXYBATE] | 1.14 | 5.94 | 0.2 | impermeable | impermeable | Dose-dependent effect | –
